The test system of assay [1] is Nucleic Acid. Kind of assay: Percent inhibition against DNA polymerase alpha when (dT)n-(rA)12-18 sequence was used as template at 10 uM concentration. The format is nucleic-acid assay. Put shortly: (§1)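 Cellular DNA polymerase α (2.5 units/mL) was run in Tris-HCl pH 8.0 buffer with MgCl2, DTT and BSA at 37 °C. Values are duplicate means, and inhibition under 5% was taken as not significant.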

A short description of assay [2]: Percent inhibition against DNA polymerase alpha when activated DNA was used as template at 10 uM concentration. A digest of the protocol: (§2)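 Commercial cellular DNA polymerase α (2.5 units/mL) was run in 100 mM Tris-HCl pH 8.0 with 3 mM MgCl2, 1 mM DTT, 40 μg BSA, 100 μM dATP/dCTP/dGTP, ~10 μM [3H]dTTP and 200 μg/mL activated DNA. Incubation was at 37 °C. Values are duplicate means, and inhibition under 5% was taken as not significant.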

For assay [3], the system named is unidentified influenza virus. The format is functional. As to conditions: at 200 µM.
For assay [4], the system named is Avian myeloblastosis virus reverse transcriptase (Avian myeloblastosis virus). Put plainly: Percent inhibition against AMV reverse transcriptase when (dT)n-(rA)12-18 sequence was used as template at 50 uM concentration.
Assay [5] concerns Human alphaherpesvirus 1. Kind of assay: Inhibitory effect against HSV-1 plaque formation at a concentration of 10 uM. The assay is classed as functional. A digest of the protocol: (§3)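 HSV-1 strain C42 plaque formation in Vero cells, with compound added to parallel cultures. Values are averages of duplicate cell cultures.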
For assay [6], the system named is Human alphaherpesvirus 1. Kind of assay: Percent reduction in HSV-1 yield at 10 uM concentration. The format is functional. Put shortly:
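HSV-1 strain C42 yield from Vero cells, measured by virus titration. Compounds were added to parallel cultures, and values are averages of duplicate cultures. Inhibition below 50% was not considered significant.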

Assay [7] has as its system Avian myeloblastosis virus reverse transcriptase (Avian myeloblastosis virus). Put plainly: Percent inhibition against AMV reverse transcriptase when (rC)n-(dG)12-18 sequence was used as template at 50 uM concentration.
Assay [8] has as its system Human alphaherpesvirus 1. Put plainly: Percent inhibition of cellular growth against HSV-1 cells at 10 uM concentration. The assay is classed as functional. Conditions: Human alphaherpesvirus 1, HSV-1. A digest of the protocol: (§4)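 Toxicity taken as the reduction in Vero cell proliferation over 48 h.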
Assay [9] has as its system Human alphaherpesvirus 1. Kind of assay: Inhibitory effect against HSV-1 plaque formation at a concentration of 50 uM. The format is functional. A digest of the protocol:
as §3

Assay [10] relates to Avian myeloblastosis virus reverse transcriptase (Avian myeloblastosis virus). Kind of assay: Percent inhibition against AMV reverse transcriptase when (dC)n-(dG)12-18 sequence was used as template at 50 uM concentration.
For assay [11], the system named is HSV-1. Kind of assay: Percent inhibition of DNA polymerase activity in HSV-1 cell lines at a concentration of 10 uM. The format is cell-based. As to conditions: at 10 µM. A digest of the protocol:
(§5)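 HSV-1 DNA polymerase was isolated from Vero cells infected with HSV-1 strain C42. It was assayed with [3H]dTTP as labelled substrate and activated calf thymus DNA at 200 μg/mL. Values are averages of duplicate assays, and inhibition under 5% was taken as not significant.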

The test system of assay [12] is HSV-1. Kind of assay: Percent inhibition of DNA polymerase activity in HSV-1 cell lines at a concentration of 50 uM. The assay is classed as cell-based. Conditions: at 50 µM. A digest of the protocol: as §5
Assay [13] deals with Nucleic Acid. Kind of assay: Percent inhibition against DNA polymerase alpha when (dT)n-(rA)12-18 sequence was used as template at 50 uM concentration. The format is nucleic-acid assay. Put shortly:
as §1

Assay [14] is described as follows: Percent inhibition against DNA polymerase alpha when activated DNA was used as template at 50 uM concentration. Put shortly: as §2
For assay [15], the system named is unidentified influenza virus. Kind of assay: Inhibitory effect against influenza virus plaque formation at a concentration of 100 uM. The format is functional. Put shortly: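 Plaque inhibition of influenza A strain Victoria in MDCK cells. Values are averages of duplicate cell cultures.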
The subject of assay [16] is Human alphaherpesvirus 1. Put plainly: Inhibitory effect against HSV-1 plaque formation at a concentration of 200 uM. As to conditions: at 200 µM. The assay is classed as functional.
The subject of assay [17] is Human alphaherpesvirus 1. Put plainly: Inhibitory effect against HSV-1 plaque formation at a concentration of 5 uM. The assay is classed as functional. A digest of the protocol: as §3
In assay [18] the test system is Human alphaherpesvirus 1. Put plainly: Inhibitory effect against HSV-1 plaque formation at a concentration of 1 uM. The format is functional. Put shortly: as §3
Assay [19] has as its system Human alphaherpesvirus 1. Put plainly: (§6) Percent inhibition of cellular growth against HSV-1 cells at 200 uM concentration. As to conditions: Human alphaherpesvirus 1, HSV-1. The assay is classed as functional. Put shortly:
as §4

The test system of assay [20] is Human alphaherpesvirus 1. Kind of assay: Inhibitory effect against HSV-1 plaque formation at a concentration of 100 uM. The format is functional. Put shortly:
as §3

Assay [21] concerns Human alphaherpesvirus 1. Kind of assay: Percent inhibition of cellular growth against Vero cells at 100 uM concentration. The assay is classed as functional. As to conditions: Human alphaherpesvirus 1, HSV-1. Put shortly:
as §4

The test system of assay [22] is Human alphaherpesvirus 1. The description is as §6. The format is functional. Conditions: Human alphaherpesvirus 1, HSV-1. This is another data set of the same source.
For assay [23], the system named is Human alphaherpesvirus 1. Kind of assay: Percent inhibition of cellular growth against HSV-1 cells at a concentration of 200 uM. As to conditions: Human alphaherpesvirus 1, HSV-1. The assay is classed as functional. Put shortly:
as §4

Molecules are shown by their SMILES. A value given as a limit tells only on which side of the number the result lay.

As for `Br.Cn1cc(NC(=O)c2cc(NC(=O)c3cc(NC=O)cn3C)c[nH]2)cc1C(=O)NCCC(=N)N`, the inhibition in the assay with Nucleic Acid [1] was 55%; in assay [2] it was 29%; in assay [4], 13%; in assay [7] it was below 5%; in assay [10], below 5%; in the assay on HSV-1 [11], 55%. Also, the inhibition came out at 88% with HSV-1 [12], 80% in the assay with Nucleic Acid [13] and 41% in [14]. In addition, the Reduction in [3] is given as below 50%; in the assay on Human alphaherpesvirus 1 [5] it was below 50%; in the assay on Human alphaherpesvirus 1 [6], 92%; with Human alphaherpesvirus 1 [9] it was 90%. Also, the inhibition at 10 µM with Human alphaherpesvirus 1 [8] was found to be 25%.
For the compound `Br.CNC(=N)CCNC(=O)c1cc(NC(=O)c2cc(NC(=O)c3cc(NC=O)cn3C)cn2C)cn1C`, the inhibition was 50% in the assay on Nucleic Acid [1]; 27% in assay [2]; 12% in [4]; below 5% in assay [7]; below 5% in [10]; 45% in the assay with HSV-1 [11]. The inhibition in the assay on HSV-1 [12] worked out at 76%; in the assay on Nucleic Acid [13], 76%; in [14] it was 38%. The Reduction (in assay [15]; with Human alphaherpesvirus 1 [16]) was below 50% each time.
On to `Br.Cn1cc(NC=O)cc1C(=O)Nc1cc(C(=O)Nc2c[nH]c(C(=O)NCCC(=N)N)c2)n(C)c1`, for which the inhibition in the assay on Nucleic Acid [1] is 45%; in [2], 27%; in [4], 17%; in [7], below 5%; in assay [10], below 5%; in the assay on HSV-1 [11], 57%. Further, the inhibition in the assay on HSV-1 [12] worked out at 83%; in the assay with Nucleic Acid [13], 75%; in assay [14] it was 37%. The Reduction in the assay on Human alphaherpesvirus 1 [5] is above 90%; in the assay with Human alphaherpesvirus 1 [6], 99%; in assay [15], below 50%; in the assay with Human alphaherpesvirus 1 [17] it was 85%; with Human alphaherpesvirus 1 [18], below 50%. In the assay on Human alphaherpesvirus 1 [8], this compound had an inhibition at 10 µM of 60%.
Consider `Br.Cn1cc(NC(=O)c2cc(NC(=O)c3cc(NC(=O)c4cc(NC(=O)c5cc(NC=O)cn5C)cn4C)cn3C)cn2C)cc1C(=O)NCCC(=N)N`, for which the inhibition was 20% with Nucleic Acid [1]; 17% in assay [2]; 39% in [4]; below 5% in [7]; below 5% in [10]; 56% with HSV-1 [11]. The figures for the inhibition (in the assay with HSV-1 [12]; in the assay with Nucleic Acid [13]; in assay [14]) were 91%, 56% and 50%, respectively. The compound also returned an inhibition at 200 µM in the assay on Human alphaherpesvirus 1 [19] of 10%. Besides, the values for the Reduction (in assay [3]; with Human alphaherpesvirus 1 [16]) were 65% and below 50%, respectively.
With `Br.Cn1cc(NC(=O)c2cc(NC(=O)c3cc(NC=O)c[nH]3)cn2C)cc1C(=O)NCCC(=N)N`, the inhibition in the assay with Nucleic Acid [1] was 58%; in [2] it was 31%; in [4], 18%; in assay [7] it was below 5%; in assay [10] it was below 5%; in the assay on HSV-1 [11] it was 54%. Further, the inhibition in the assay on HSV-1 [12] was determined as 89%; with Nucleic Acid [13] it was 82%; in assay [14], 45%. Also, the Reduction is recorded as 75% in [3]; above 90% in the assay with Human alphaherpesvirus 1 [20]; 60% in the assay on Human alphaherpesvirus 1 [5]; 98% in the assay with Human alphaherpesvirus 1 [6]; 90% with Human alphaherpesvirus 1 [9]. Further, 10 µM produced 30% inhibition in the assay on Human alphaherpesvirus 1 [8]. In the assay on Human alphaherpesvirus 1 [21], this compound registered an inhibition at 100 µM of 50%.
For the compound `Br.CCn1cc(NC(=O)c2cc(NC(=O)c3cc(NC=O)cn3CC)cn2CC)cc1C(=O)NCCC(=N)N`, the inhibition was 58% in the assay with Nucleic Acid [1]; 29% in [2]; 9% in [4]; below 5% in assay [7]; below 5% in [10]; 47% in the assay with HSV-1 [11]. Further, the inhibition is 80% with HSV-1 [12], 75% in the assay with Nucleic Acid [13] and 39% in assay [14]. In addition, the Reduction (in assay [3]; in the assay with Human alphaherpesvirus 1 [16]) was below 50% in each case.
In the case of `Br.CCn1cc(NC(=O)c2cc(NC(=O)c3cc(NC=O)cn3C)cn2C)cc1C(=O)NCCC(=N)N`, the inhibition in the assay with Nucleic Acid [1] was 40%; in assay [2], 26%; in assay [4], 11%; in assay [7] it was below 5%; in assay [10], below 5%; with HSV-1 [11], 52%. Besides, the inhibition in the assay on HSV-1 [12] turned out to be 83%; in the assay on Nucleic Acid [13], 73%; in assay [14] it was 35%. Besides, in the assay with Human alphaherpesvirus 1 [22], 200 µM produced 10% inhibition. Further, the Reduction (in assay [3]; with Human alphaherpesvirus 1 [16]) was below 50% in each case.
As for `Br.CN(C)C(=N)CCNC(=O)c1cc(NC(=O)c2cc(NC(=O)c3cc(NC=O)cn3C)cn2C)cn1C`, the inhibition with Nucleic Acid [1] is 56%; in [2], 29%; in assay [4] it was 15%; in assay [7] it was below 5%; in [10], below 5%; in the assay with HSV-1 [11], 44%. Besides, the inhibition with HSV-1 [12] was 81%; with Nucleic Acid [13], 80%; in assay [14], 41%. In the assay with Human alphaherpesvirus 1 [19], this compound yielded an inhibition at 200 µM of 0%. Moreover, the Reduction in assay [15] was 50%; in the assay with Human alphaherpesvirus 1 [16], below 50%.
Take `Br.Cn1cc(NC(=O)c2cc(NC(=O)c3cc(NC=O)cn3C)cn2C)cc1C(=O)NCCC(=N)N`: the inhibition amounted to 58% in the assay on Nucleic Acid [1]; 31% in assay [2]; 49% in the assay with HSV-1 [11]; 83% in the assay with HSV-1 [12]; 82% in the assay with Nucleic Acid [13]; 40% in assay [14]. For the same compound, the Reduction with Human alphaherpesvirus 1 [6] was 27%; in [15], above 50%; in the assay with Human alphaherpesvirus 1 [16] it was 55%.
As to `Br.CCn1cc(NC=O)cc1C(=O)Nc1cc(C(=O)Nc2cc(C(=O)NCCC(=N)N)n(C)c2)n(C)c1`, the inhibition with Nucleic Acid [1] was 60%; in [2], 29%; in [4], 11%; in [7], below 5%; in assay [10], below 5%; with HSV-1 [11] it was 48%. Moreover, the inhibition in the assay with HSV-1 [12] was determined as 83%; in the assay with Nucleic Acid [13], 85%; in assay [14] it was 42%. This compound also came in with an inhibition at 200 µM with Human alphaherpesvirus 1 [19] of 50%. In addition, the Reduction was below 50% in assay [3] and 50% in the assay with Human alphaherpesvirus 1 [16].
In the case of `Br.CCn1cc(NC(=O)c2cc(NC=O)cn2C)cc1C(=O)Nc1cc(C(=O)NCCC(=N)N)n(C)c1`, the inhibition in the assay on Nucleic Acid [1] is 31%; in assay [2], 23%; in assay [4], 8%; in [7], below 5%; in assay [10], below 5%; in the assay with HSV-1 [11], 48%. The results for the inhibition (in the assay on HSV-1 [12]; with Nucleic Acid [13]; in assay [14]) were 83%, 64% and 34%, respectively. Also, the Reduction (in assay [3]; in the assay on Human alphaherpesvirus 1 [16]) was below 50% each time. In addition, the inhibition at 200 µM in the assay on Human alphaherpesvirus 1 [23] is 10%.

A word on the inhibition: it is the drop in the measured response relative to a control, in per cent. A high value points to strong suppression.
